Screening data: PubChem, several laboratories
In the library only some 2.9% were active in any assay of this set; here they are far more common.
RanGTP-Impb inh: disruptors of Ran-importin-beta complex formation – biochemical, FRET, CFP-Ran, YFP-importin-beta, homogeneous, primary screen; cell-free CFP-Ran/YFP-importin-beta FRET ratio; inhibition, % (no concentration beside the values); 300,000 compounds, 1.1% hits;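 active = more than half of the replicate wells show a fall in the fluorescence ratio signal beyond about 16%, limit read from the data, passing the limit was not always enough; inconclusive = exactly half of the replicate wells pass the set limit; inactive = fewer than half of replicates pass the limit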;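 also: 0% = DMSO wells and 100% = Ran loaded with GDP instead of GTP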
Runt-SMMHC FRET: blocks binding of human RUNX1 Runt domain to CBFb-SMMHC. Cerulean-Runt/Venus-CBFb-SMMHC FRET ratio 530/480, 1 h. inhibition, % at 20 µM. 220,000 compounds, 0.74% hits. AID 1434;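 active = mean inhibition across duplicate retests at 20 µM reaching about 50%, limit read from the data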;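 also: 0% = DMSO wells and 100% = wells with excess untagged CBFb-SMMHC; inhibitors lower the FRET ratio by blocking Runt binding to CBFb-SMMHC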
KLK7 zymogen act: activators of human kallikrein-7 zymogen; P49862; AID 652039; activation, % at 7 µM; purified proKLK7, EDANS-DABCYL substrate fluorescence; 100% is mature enzyme control, 0% vehicle; 370,000 compounds, 0.9% hits;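 active = activation above the mean of all tested compounds plus 3 SD, computed per campaign excluding outliers beyond control limits, cut at about 13% in these data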
Target sequence (P49862 whole entry, looked up): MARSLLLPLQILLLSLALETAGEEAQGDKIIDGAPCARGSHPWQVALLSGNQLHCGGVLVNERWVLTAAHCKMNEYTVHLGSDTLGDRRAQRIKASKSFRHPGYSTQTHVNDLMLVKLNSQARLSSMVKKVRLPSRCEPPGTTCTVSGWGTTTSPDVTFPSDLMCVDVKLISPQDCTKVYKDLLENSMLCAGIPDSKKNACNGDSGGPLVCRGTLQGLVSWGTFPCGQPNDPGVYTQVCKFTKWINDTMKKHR
Runt-CBFb FRET: Runt domain-CBFb interaction inhibition; Q01196+Q13951; Cerulean-Runt/Venus-CBFb FRET ratio 530/480, 1 h; inhibition, % at 20 µM; 220,000 compounds, 0.46% hits; AID 1496;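 active = inhibition over about 50% at 20 µM in the single-dose screen, limit read from the data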;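 also: 0% = DMSO wells and 100% = excess unlabeled CBFb competitor control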
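test system = Cerulean-Runt domain fusion protein, energy donor | probe or stimulus = Venus-CBFb binding partner, 100 nM | incubation = two 1 h room-temperature incubations shielded from light | detection = fluorescence energy transfer, 422 nm excitation, 530/480 nm emission | measure = loss of energy transfer signal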
AI-2 QS modul: modulates the Vibrio harveyi AI-2 quorum sensing system. Vibrio harveyi JMH597 AI-2 luminescence/OD600 ratio, 9 h; stronger effect = lower value; strain lacks LuxN and CqsS sensors; 0 = neutral-control median. 300,000 compounds, 0.4% hits. activity change, % at 7.5 µM; in the data active = activity change below about -75%, passing the limit was not always enough; inconclusive = no clear call, values can overlap the other calls;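 also: luminescence divided by OD600 gain over 9 h not by final OD600 alone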
Wee1 stabilizer: blocks degradation of human Wee1 kinase | 220,000 compounds, 1.2% hits | reporter increase, % at 5 µM | HeLa Luc-Wee1K328M stability, luciferase luminescence; 100% = proteasome inhibitor MG132 effect | P30291;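 active = activation above the mean of all tested compounds plus 3 SD, set per screening run, cut at about 8.8% in these data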;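 also: cells exposed to compound for 20 h before luminescence read; 0% = DMSO alone and 100% = MG132 at 30 µM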
proKLK7 act conf: confirmation of human kallikrein-7 zymogen activators. AID 686949. 3,200 compounds, 68% hits. shares compounds with KLK7 zymogen act. purified proKLK7, EDANS-DABCYL substrate fluorescence; scaled: vehicle 0, mature enzyme 100. activation, % at 7 µM;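 active = activation, as change over the incubation, above the mean of all tested compounds plus 3 SD, cut at about 13% in these data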
EDANS-DABCYL int: optically interferes with EDANS-DABCYL signal, flagging KLK7 hits. shares compounds with KLK7 zymogen act. EDANS-DABCYL substrate fluorescence interference, no enzyme, 4 h; solvent 0%, active enzyme control 100%. activation, % at 7 µM. 3,200 compounds, 80% hits. AID 686952;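 active = activation above the all-compound mean plus 3 SD, ignoring values outside control-based bounds, cut at about 4.8% in these data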;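 also: value is the 4 h activation minus the activation read at time zero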
The depositor's hits bear a star; ? = inconclusive; . = no result given.

SMILES	RanGTP-Impb inh	Runt-SMMHC FRET	KLK7 zymogen act	Runt-CBFb FRET	AI-2 QS modul	Wee1 stabilizer	proKLK7 act conf	EDANS-DABCYL int
Cc1ccc(-c2nc3ncccn3c2NC(=O)Nc2ccc(F)cc2)cc1	.	.	13*	.	.	.	-13	-7
O=C(O)C1CCCN1C(=O)c1cccc(Cl)c1 (configuration not stated)	.	.	0	.	.	.	.	.
CCOC(=O)CSc1nc2cc(C(=O)OC)ccc2c(=O)n1CCN1CCOCC1	1	-2	0	-4	19	-2	.	.
O=C(NC1CC1)c1cc2c(s1)-c1ccccc1OC2	-4	1	47*	3	13	-3	75*	87*
Oc1ccccc1/C=N/Nc1nccnc1Cl	-2	3	0	2	-43	1	.	.
O=C(Nc1c(-c2ccc(F)cc2)nc2ncccn12)C1CC1	.	.	25*	.	.	.	36*	38*
N#CC1=C(N)Oc2cc(Nc3ccccc3)ccc2C1c1ccncc1 (configuration not stated)	-15	-28	0	-17	8	-2	.	.
COc1ccc(C2Nc3ccccc3C(=O)N2NS(=O)(=O)c2ccc(C)cc2)cc1OC (configuration not stated)	1	.	31*	.	-5	.	8	7.1*
COc1ccc(N(C)S(=O)(=O)c2cccc(C(=O)OCC(=O)Nc3cc(C)ccc3OC)c2)cc1	.	.	1	.	.	.	.	.
O=C(NCc1ccccc1)[C@@H]1CCCN1C(=O)[C@H]1CCCN1C(=O)c1ccc(F)c(C(F)(F)F)c1	.	.	0	.	.	.	.	.
COc1ccc2nc3cc(Cl)ccc3c(Nc3cc(C(C)C)c(O)cc3C)c2c1	115*	50*	20*	77*	32	-3	0	2
CCNc1nc(N)nc(-c2cc(Cl)ccc2O)n1	0	-1	.	-2	-13	-1	.	.
Cc1ccccc1C(=O)N(C)[C@H]1C[C@H]2c3[nH]c4ccccc4c3CCN2C(=O)[C@H]1[C@H](C)O	.	.	78*	.	.	.	27*	27*
Cc1c(O)cnc2nn(-c3ccccc3)c(=N)n12	.	.	40*	.	.	.	17*	17*
Cc1cc(=O)oc2cc(OCC(=O)NCc3ccccn3)ccc12	1	-2	0	.	23	4	.	.
COc1ccc(S(=O)(=O)NC2CCCCCC2)cc1C(N)=O	?	.	0	.	23	.	.	.
Cc1ccc(NS(=O)(=O)c2ccc(NC(=O)CSc3ccc(Cl)cc3)cc2)c(C)c1	7	7	0	.	-6	-1	.	.
Cc1cccc(NC(=O)Cn2nnc3ccccc32)c1	1	-2	1	.	-25	8	.	.
CCCCc1cc(=O)oc2c(CN3CCN(C)CC3)c(O)ccc12	6	.	53*	.	0	.	70*	75*
COc1cc(C(=O)NCC(=O)N/N=C/c2ccc(-c3cccc([N+](=O)[O-])c3)o2)cc(OC)c1OC	-1	.	0	.	12	.	.	.
N#Cc1cc2c(=O)n3ccccc3nc2n(CCCN2CCOCC2)c1=O	95*	62*	48*	77*	9	3	44*	40*
CC1C(C(=O)Nc2ccccc2)CCCC1(C)C(=O)O (configuration not stated)	-3	0	0	-4	16	3	.	.
COC(=O)Cc1nnn2c1[C@H](C)[C@@H](OC)c1cccc(Cl)c1-2	.	.	0	.	.	.	.	.
CCOC(=O)c1c(-c2ccccc2)oc2ccc(OC(C)C(=O)O)cc12 (configuration not stated)	2	-1	36*	-2	28	-1	6	-15
